From ChEMBL document CHEMBL5550111, “Design, synthesis and biological evaluation of aryloxy thiophosphoramidate triesters of anticancer nucleoside analogues” (Bioorg Med Chem, 2024)

Key:
[1] = tested on: PC-3; assay: Cytotoxicity against human PC-3 cells assessed as maximum inhibition of cell viability upto 198 uM incubated for 72 hrs by MTS assay relative to control; format: functional; conditions: up to 198 µM
Procedure, shortened: (§1)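 Cells seeded at 0.5 to 100 × 10^3 per well the day before drug addition, then exposed to compound for 72 h. MTS added afterwards, with a further 4 h at 37 °C, and absorbance read. Tested in duplicate at 9 serial 3.16-fold dilutions, top concentration 198 μM. MI% is the maximum inhibition of viability across the tested range.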

[2] = tested on: HT-29; assay: Cytotoxicity against human HT-29 cells assessed as inhibition of cell viability incubated for 72 hrs by MTS assay; format: functional, cell-based; conditions: HT-29, 72 h
Procedure, shortened: (§2)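 Cells seeded at 0.5 to 100 × 10^3 per well the day before treatment, then exposed for 72 h to 9 serial concentrations (3.16-fold dilutions, top 198 μM), in duplicate. MTS added for a final 4 h at 37 °C and absorbance read. IC50 is the concentration giving 50% loss of viability. MI% is the maximum inhibition over the tested range.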

[3] = tested on: HepG2; assay: Cytotoxicity against human HepG2 cells assessed as inhibition of cell viability incubated for 72 hrs by MTS assay; format: functional, cell-based; conditions: HepG2, 72 h; procedure, shortened: as §2
[4] = tested on: MCF7; assay: Cytotoxicity against human MCF7 cells assessed as maximum inhibition of cell viability upto 198 uM incubated for 72 hrs by MTS assay relative to control; format: functional; conditions: up to 198 µM; procedure, shortened: as §1
[5] = tested on: HepG2; assay: Cytotoxicity against human HepG2 cells assessed as maximum inhibition of cell viability upto 198 uM incubated for 72 hrs by MTS assay relative to control; format: functional; conditions: up to 198 µM; procedure, shortened: as §1
[6] = tested on: RL; assay: Cytotoxicity against human RL cells assessed as maximum inhibition of cell viability upto 198 uM incubated for 72 hrs by MTS assay relative to control; format: functional; conditions: up to 198 µM; procedure, shortened: as §1
[7] = tested on: RL; assay: Cytotoxicity against human RL cells assessed as inhibition of cell viability incubated for 72 hrs by MTS assay; format: functional, cell-based; procedure, shortened: as §2
[8] = Cytotoxicity against human T24/83 cells assessed as inhibition of cell viability incubated for 72 hrs by MTS assay; format: functional, cell-based; conditions: T24/83, 72 h; procedure, shortened: as §2
[9] = tested on: MIA PaCa-2; assay: Cytotoxicity against human MIA PaCa-2 cells assessed as inhibition of cell viability incubated for 72 hrs by MTS assay; format: functional, cell-based; conditions: MIA PaCa-2, 72 h; procedure, shortened: as §2
[10] = tested on: K562; assay: Cytotoxicity against human K562 cells assessed as inhibition of cell viability incubated for 72 hrs by MTS assay; format: functional, cell-based; conditions: K562, 72 h; procedure, shortened: as §2
[11] = tested on: A498; assay: Cytotoxicity against human A498 cells assessed as inhibition of cell viability incubated for 72 hrs by MTS assay; format: functional, cell-based; conditions: A498, 72 h; procedure, shortened: as §2
[12] = tested on: A498; assay: Cytotoxicity against human A498 cells assessed as maximum inhibition of cell viability upto 198 uM incubated for 72 hrs by MTS assay relative to control; format: functional; conditions: up to 198 µM; procedure, shortened: as §1
[13] = tested on: MCF7; assay: Cytotoxicity against human MCF7 cells assessed as inhibition of cell viability incubated for 72 hrs by MTS assay; format: functional, cell-based; conditions: MCF7, 72 h
[14] = tested on: HT-29; assay: Cytotoxicity against human HT-29 cells assessed as maximum inhibition of cell viability upto 198 uM incubated for 72 hrs by MTS assay relative to control; format: functional; conditions: up to 198 µM; procedure, shortened: as §1
[15] = tested on: MOLT-4; assay: Cytotoxicity against human MOLT-4 cells assessed as inhibition of cell viability incubated for 72 hrs by MTS assay; format: functional, cell-based; conditions: MOLT-4, 72 h; procedure, shortened: as §2
[16] = Cytotoxicity against human T24/83 cells assessed as maximum inhibition of cell viability upto 198 uM incubated for 72 hrs by MTS assay relative to control; format: functional; conditions: up to 198 µM; procedure, shortened: as §1
[17] = tested on: MDA-MB-231; assay: Cytotoxicity against human MDA-MB-231 cells assessed as maximum inhibition of cell viability upto 198 uM incubated for 72 hrs by MTS assay relative to control; format: functional; conditions: up to 198 µM; procedure, shortened: as §1
[18] = tested on: MIA PaCa-2; assay: Cytotoxicity against human MIA PaCa-2 cells assessed as maximum inhibition of cell viability upto 198 uM incubated for 72 hrs by MTS assay relative to control; format: functional; conditions: up to 198 µM; procedure, shortened: as §1
[19] = tested on: 5637; assay: Cytotoxicity against human 5637 cells assessed as inhibition of cell viability incubated for 72 hrs by MTS assay; format: functional, cell-based; conditions: Homo sapiens, 5637, 72 h; procedure, shortened: as §2
[20] = tested on: KG-1; assay: Cytotoxicity against human KG-1 cells assessed as maximum inhibition of cell viability upto 198 uM incubated for 72 hrs by MTS assay relative to control; format: functional; conditions: up to 198 µM; procedure, shortened: as §1
[21] = tested on: HL-60; assay: Cytotoxicity against human HL-60 cells assessed as inhibition of cell viability incubated for 72 hrs by MTS assay; format: functional, cell-based; conditions: HL-60, 72 h; procedure, shortened: as §2
[22] = Cytotoxicity against human ACHN-luc2 cells assessed as inhibition of cell viability incubated for 72 hrs by MTS assay; format: functional, cell-based; conditions: ACHN-luc2, 72 h; procedure, shortened: as §2
[23] = tested on: COLO 205; assay: Cytotoxicity against human COLO 205 cells assessed as maximum inhibition of cell viability upto 198 uM incubated for 72 hrs by MTS assay relative to control; format: functional; conditions: up to 198 µM; procedure, shortened: as §1
[24] = tested on: 5637; assay: Cytotoxicity against human 5637 cells assessed as maximum inhibition of cell viability upto 198 uM incubated for 72 hrs by MTS assay relative to control; format: functional; conditions: up to 198 µM; procedure, shortened: as §1
[25] = tested on: CAKI-2; assay: Cytotoxicity against human CAKI-2 cells assessed as inhibition of cell viability incubated for 72 hrs by MTS assay; format: functional, cell-based; conditions: CAKI-2, 72 h; procedure, shortened: as §2
[26] = tested on: K562; assay: Cytotoxicity against human K562 cells assessed as maximum inhibition of cell viability upto 198 uM incubated for 72 hrs by MTS assay relative to control; format: functional; conditions: up to 198 µM; procedure, shortened: as §1
[27] = tested on: COLO 205; assay: Cytotoxicity against human COLO 205 cells assessed as inhibition of cell viability incubated for 72 hrs by MTS assay; format: functional, cell-based; conditions: COLO 205, 72 h; procedure, shortened: as §2
[28] = tested on: MOLT-4; assay: Cytotoxicity against human MOLT-4 cells assessed as maximum inhibition of cell viability upto 198 uM incubated for 72 hrs by MTS assay relative to control; format: functional; conditions: up to 198 µM; procedure, shortened: as §1
[29] = tested on: HL-60; assay: Cytotoxicity against human HL-60 cells assessed as maximum inhibition of cell viability upto 198 uM incubated for 72 hrs by MTS assay relative to control; format: functional; conditions: up to 198 µM; procedure, shortened: as §1
[30] = tested on: MDA-MB-231; assay: Cytotoxicity against human MDA-MB-231 cells assessed as inhibition of cell viability incubated for 72 hrs by MTS assay; format: functional, cell-based; conditions: MDA-MB-231, 72 h; procedure, shortened: as §2
[31] = Cytotoxicity against human ACHN-luc2 cells assessed as maximum inhibition of cell viability upto 198 uM incubated for 72 hrs by MTS assay relative to control; format: functional; conditions: up to 198 µM; procedure, shortened: as §1
[32] = tested on: KG-1; assay: Cytotoxicity against human KG-1 cells assessed as inhibition of cell viability incubated for 72 hrs by MTS assay; format: functional, cell-based; conditions: KG-1, 72 h; procedure, shortened: as §2
[33] = tested on: PC-3; assay: Cytotoxicity against human PC-3 cells assessed as inhibition of cell viability incubated for 72 hrs by MTS assay; format: functional, cell-based; conditions: PC-3, 72 h; procedure, shortened: as §2
[34] = tested on: CAKI-2; assay: Cytotoxicity against human CAKI-2 cells assessed as maximum inhibition of cell viability upto 198 uM incubated for 72 hrs by MTS assay relative to control; format: functional; conditions: up to 198 µM; procedure, shortened: as §1

SMILES: Nc1ncnc2c1ncn2[C@@H]1O[C@H](CO)C[C@H]1O [CORDYCEPIN]
- Imax [1]: 70%
- IC50 [2]: 26.3 µM
- IC50 [3]: 77.2 µM
- Imax [4]: 93%
- Imax [5]: 71%
- Imax [6]: 4%
- IC50 [7]: 135 µM
- IC50 [8]: 99.1 µM
- IC50 [9]: 76.8 µM
- IC50 [10]: 94.4 µM
- IC50 [11]: 85.4 µM
- Imax [12]: 18%
- IC50 [13]: 45.9 µM
- Imax [14]: 90%
- IC50 [15]: 85.3 µM
- Imax [16]: 96%
- Imax [17]: 59%
- Imax [18]: 87%
- IC50 [19]: 71.6 µM
- Imax [20]: 92%
- IC50 [21]: 145 µM
- IC50 [22]: 77 µM
- Imax [23]: 24%
- Imax [24]: 44%
- IC50 [25]: 94.2 µM
- Imax [26]: 70%
- IC50 [27]: 108 µM
- Imax [28]: 77%
- Imax [29]: 57%
- IC50 [30]: 78.6 µM
- Imax [31]: 14%
- IC50 [32]: 89 µM
- IC50 [33]: 85.3 µM
- Imax [34]: 25%
